Measured values as given in paper PMC8048584 (Chemmedchem, 2021).

Target: human DDR1 (Homo sapiens, UniProt Q08345)
Assay: Off-chip Mobility Shift Assay
Assay type: biochemical
Procedure, shortened: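 Carried out by a contract kinase profiling service, with details in the Supporting Information. IC50 (50 % inhibition) was read from semi-logarithmic dose-response plots of the test compound. Each value is the mean of duplicate samples.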

human DDR1, sequence (Q08345 19-913): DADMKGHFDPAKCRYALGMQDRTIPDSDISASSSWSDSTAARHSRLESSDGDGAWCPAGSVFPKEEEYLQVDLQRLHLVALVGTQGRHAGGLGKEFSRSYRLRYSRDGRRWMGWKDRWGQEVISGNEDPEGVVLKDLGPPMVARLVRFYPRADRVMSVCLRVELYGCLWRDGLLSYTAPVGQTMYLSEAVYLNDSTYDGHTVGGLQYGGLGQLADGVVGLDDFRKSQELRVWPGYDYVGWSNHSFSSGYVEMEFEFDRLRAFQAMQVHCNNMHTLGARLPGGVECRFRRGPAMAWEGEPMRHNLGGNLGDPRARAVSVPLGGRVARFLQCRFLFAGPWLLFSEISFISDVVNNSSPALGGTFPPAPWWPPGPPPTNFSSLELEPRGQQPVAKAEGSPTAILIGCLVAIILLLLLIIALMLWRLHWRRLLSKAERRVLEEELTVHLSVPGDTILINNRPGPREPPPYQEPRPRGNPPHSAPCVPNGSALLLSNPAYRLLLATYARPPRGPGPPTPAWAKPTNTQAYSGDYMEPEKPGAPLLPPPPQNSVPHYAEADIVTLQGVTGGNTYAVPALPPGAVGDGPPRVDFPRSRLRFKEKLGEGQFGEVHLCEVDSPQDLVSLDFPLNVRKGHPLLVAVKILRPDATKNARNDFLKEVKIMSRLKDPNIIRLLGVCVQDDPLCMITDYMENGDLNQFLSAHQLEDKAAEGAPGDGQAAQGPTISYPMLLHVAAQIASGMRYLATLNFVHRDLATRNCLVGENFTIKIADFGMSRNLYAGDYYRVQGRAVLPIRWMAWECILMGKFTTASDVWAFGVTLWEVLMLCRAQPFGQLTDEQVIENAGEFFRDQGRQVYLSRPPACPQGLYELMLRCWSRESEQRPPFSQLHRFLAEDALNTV

Question: Which IC50 does the source give for `O=C(Nc1ccc(Cl)c(COc2cccnc2)c1)c1cccc(C(F)(F)F)c1` [Compound 3, N‐(4‐chloro‐3‐((pyridin‐3‐yloxy)methyl)phenyl)‐3‐(trifluoromethyl)benzamide] here?
Answer: 92.5 nM
